CHOP inh – inhibitors of CHOP promoter induction, primary screen, cell-based, unfolded protein response, luciferase reporter. CHO-K1 CHOP-promoter luciferase, tunicamycin-induced, 15-18 h. inhibition, % at 10 µM. 220,000 compounds, 3.8% hits. AID 2732, 2010;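 active = compounds that reduced the stress-induced luciferase reporter signal by more than about 70% of percent inhibition, limit read from the data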
Hsp70 act – Hsp70 transcriptional activators, primary screen, cell-based, HeLa, Hsp70 promoter luciferase, luminescence, 10 µM | HeLa Hsp70 promoter luciferase reporter; scaled: vehicle 0, proteasome-inhibitor control 100% | activation, % at 10 µM | 200,000 compounds, 0.04% hits | AID 1203, 2008;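 active = activation above the mean across all tested compounds plus 3 SD, cutoff set per campaign, cut at about 5.5% in these data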
S1P3 antagonist – S1P3 receptor antagonists, primary screen, cell-based; Sphingosine 1-phosphate receptor 3 (Homo sapiens), Q99500; CHO S1P3 NFAT-BLA reporter, FRET fluorescence, antagonist mode; inhibition, % at 4.98 µM; 170,000 compounds, 0.27% hits; AID 485, 2006;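 active = inhibition above the plate cutoff, the mean inhibition of test wells on that plate plus 3 SD, cut at about 28% in these data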;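 note: cells challenged with S1P at its EC80 of 0.8 µM; blue over green emission ratio from cleaved BLA substrate after 4 h stimulation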
Mdm2 ligase inh – MDM2-luciferase reporter signal enhancers, primary screen, MDM2 E3 ligase inhibitor project, cell-based, luminescence, 1536-well; cell-based MDM2 ubiquitination luciferase reporter, 2 h; 0 = plate control, 100 = twice control, blank-subtracted; signal enhancement, % at 5 µM; 210,000 compounds, 0.11% hits;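 active = signal enhancement of 30% or more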;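 note: luminescence tracks abundance of the self-degrading MDM2-luciferase fusion protein; higher signal means inhibition of MDM2 E3 ligase activity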
Target sequence (Q00987 whole entry, looked up, the tested form may be a part): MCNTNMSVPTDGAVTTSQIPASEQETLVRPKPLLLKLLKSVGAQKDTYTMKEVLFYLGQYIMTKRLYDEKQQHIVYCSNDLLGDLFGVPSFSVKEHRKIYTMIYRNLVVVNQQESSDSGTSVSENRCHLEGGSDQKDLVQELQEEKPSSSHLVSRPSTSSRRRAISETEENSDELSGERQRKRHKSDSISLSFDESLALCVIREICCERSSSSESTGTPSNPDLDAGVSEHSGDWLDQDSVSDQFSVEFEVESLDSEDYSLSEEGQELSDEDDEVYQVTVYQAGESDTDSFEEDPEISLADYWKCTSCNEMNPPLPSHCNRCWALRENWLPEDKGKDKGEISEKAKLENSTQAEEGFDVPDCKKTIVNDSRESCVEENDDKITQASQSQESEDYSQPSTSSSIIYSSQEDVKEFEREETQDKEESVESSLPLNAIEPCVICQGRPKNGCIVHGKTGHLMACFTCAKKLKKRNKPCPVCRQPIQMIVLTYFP
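Material: Stable MDM2–luciferase fusion reporter cells | Amount: 2000 cells seeded into each well | Dosing: One concentration, 5 µM, with 0.2% DMSO | Incubation: 4 h cell settling then 2 h compound exposure, 37 °C | Measured by: Luciferase luminescence | Read-out basis: % enhancement relative to plate controls after blank subtraction | Benchmarks: Control and blank well means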
A number is an active result; 0 = inactive; - = no result shown; ! = a repeat was not active. In the library only some 4% were active in any assay of this set; here they are far more common.

SMILES | CHOP inh | Hsp70 act | S1P3 antagonist | Mdm2 ligase inh
CCn1c(SCC(=O)N/N=C/c2ccc(OC)c(OC)c2)nc2ccccc21 | 0 | 0 | - | 0
Cc1ccc(C)c(NC2=C(Cl)C(=O)OC2OC(C)C)c1 (stereo unspecified) | 0 | 0 | 0 | 0
O=C(Nc1nc2ccccc2s1)C1CC(=O)N(c2ccccc2)C1 (stereo unspecified) | 0 | 0 | - | 0
CC(=O)Nc1nc(-c2ccc(Br)s2)cs1 | 0 | 0 | 0 | 0
COc1cccc(/C(O)=C/c2nc3ccc(C(=O)NCCc4cccc(C)c4)cc3[nH]c2=O)c1 | 0 | 0 | 0 | 0
CC1(C)CC(=O)C(C=Nc2ccc(Cl)cn2)=C(O)C1 | 0 | 0 | - | 0
O=C(N[C@@H](Cc1ccccc1)C(=O)OCc1ccccc1)c1nc[nH]c1C(=O)N1CCc2ccccc2C1 | 0 | - | - | 0
CC(C(=O)NCCC1=CCCCC1)c1ccc([N+](=O)[O-])cc1 (stereo unspecified) | 0 | 0 | 0 | 0
COCCn1c(C)cc(/C=C2/NC(=O)N(c3cccc(Cl)c3)C2=O)c1C | 71 | 0 | 0 | 0
Clc1ccccc1C(c1ccccc1)(c1ccccc1)n1ccnc1 | 88! | 0 | 0 | 0
O=C(CSc1cccc(C(F)(F)F)c1)Nc1ccc(Cl)cc1Cl | 83 | 0 | - | 0
Cc1ccc(-c2nc(-c3cccnc3)no2)c(C)c1 | 73 | 0 | 0 | 0
CCN=C1S/C(=C\c2cn(C(C)=O)nc2-c2ccccc2)C(=O)N1CC | 71 | 0 | - | 0
C=CCn1c(SCC(=O)N(CC)C2CCS(=O)(=O)C2)nc2ccccc2c1=O (stereo unspecified) | 0 | - | 0 | -
Cc1c(Cl)c(C(=O)NNC(=S)Nc2ccc(F)cc2)nn1C | 0 | 0 | 0 | 0
Cc1ccc(OCc2nnc(SCC(N)=O)n2N)cc1 | 0 | 0 | 0 | 0
COc1ccc(-c2n[nH]c(C)c2-c2cscn2)c(O)c1 | 0 | - | 0 | 0
COc1ccc(C(=O)/C=C/C(=O)N(CC(=O)NC2CCCCC2)CC2CCCO2)c(O)c1 (stereo unspecified) | 108 | 0 | 0 | 0
Cc1ccc(OCC(=O)Nc2cccc(-c3nnc(-c4ccccc4)o3)c2)c(C)c1 | 0 | 0 | - | 0
CC(Nc1cccc2ccccc12)C(=O)N/N=C/c1ccc([N+](=O)[O-])cc1 (stereo unspecified) | 81.7 | 0 | 0 | -
O=C(CC(C(=O)O)c1ccccc1)Nc1cccc2ccccc12 (stereo unspecified) | 0 | 0 | 0 | 0
O=C1c2cccc3cccc(c23)C(=O)N1c1ccc2ncccc2c1 | 89 | 0 | - | 0
CC(C)CCNC(=O)CCC(=O)NNc1nc2ccccc2c2nc(-c3ccccc3)nn12 | 79 | 0 | 0 | 0
Cc1cc(SCC(=O)N/N=C/c2ccc(O)cc2O)c(C)cc1Br | 88 | 0 | - | 0
Cc1ccccc1NC(=O)COC(=O)c1ccc(S(C)(=O)=O)c([N+](=O)[O-])c1 | 103 | 0 | 0 | 0
SMILES | CHOP inh | Hsp70 act | S1P3 antagonist | Mdm2 ligase inh
O=C(Nc1ccc(F)c(F)c1)c1cnc(-c2ccccc2)nc1-c1ccccc1 | 93.6 | 0 | - | 0
N#Cc1c(N)nc2c3c(sc(=N)c2c1N)NC(=O)CC3c1ccccc1 (stereo unspecified) | 0 | 0 | - | 0
Cc1cc(NC(=O)c2c(F)cccc2Cl)n(-c2nc3ccccc3[nH]2)n1 | 75 | 0 | - | 0
N#Cc1c(-c2ccccc2)nc(-c2ccccc2)nc1N1CCOCC1 | 0 | 0 | - | 0
O=C(NCc1cccs1)C1CCC(=O)N1C1CCCCC1 (stereo unspecified) | 0 | 0 | 0 | 0
CC1(C)Cc2c(cnn2-c2ccccc2)-c2c1c1ccccc1n2CC(O)CCl (stereo unspecified) | 94 | 0 | - | 0
O=C(Nc1ccc(/C=C/c2nc3ccccc3o2)cc1)c1c(F)cccc1F | 0 | 0 | - | 0
Cc1[nH]c2ccccc2c1C1C(c2ccccc2)=NN=C(C(C)C)N1O (stereo unspecified) | 72 | 0 | - | 0
CN(C)c1ccc(N2CN=C3SCC(=O)N3C2)cc1 | 0 | 0 | - | 0
CC[N+]1=C(C)C(C)(C)c2cc(C)ccc21 | 74 | 0 | 0 | 0
